Assay results published in ChEMBL document CHEMBL4396947, “Synthesis and characterization of novel isoform-selective IP6K1 inhibitors” (Bioorg Med Chem Lett, 2019).

Tests used:
[1] = molecular target: Inositol hexakisphosphate kinase 3 (Homo sapiens, UniProt Q96PC2); experiment: Inhibition of IP6K3 (unknown origin) in presence of ATP at Km concentration by Cheng-Prusoff equation analysis
How it was run: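 Purified IP6K isoforms run in the ADP-Glo Max kinase assay with 1 mM ATP. Measured IC50 values converted to Ki with the Cheng-Prusoff equation.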

[2] = molecular target: Inositol hexakisphosphate kinase 1 (Homo sapiens, UniProt Q92551); experiment: Binding affinity to IP6K1 (unknown origin) assessed as change in melting temperature by SYPRO orange dye-based assay
How it was run: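 Thermal shift format. Purified IP6K1 heated across a temperature gradient with the ligand at several concentrations. Binding read as the rise in protein melting temperature, including the maximal Tm shift (TmMax).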

[3] = molecular target: ALK tyrosine kinase receptor (Homo sapiens) (UniProt Q9UM73); experiment: Inhibition of human recombinant ALK (1058 to end residues) assessed as residual activity at 10 uM using KKKSPGEYVNIEF as substrate incubated for 40 mins in presence of [gamma-33P]ATP at Km concentration by radiometric assay relative to control
[4] = molecular target: 5'-AMP-activated protein kinase catalytic subunit alpha-1 (Homo sapiens) (UniProt Q13131); experiment: Inhibition of human full length recombinant AMPKalpha1 assessed as residual activity at 10 uM using AMARAASAAALAR as substrate incubated for 40 mins in presence of [gamma-33P]ATP at Km concentration by radiometric assay relative to control
[5] = molecular target: Mitogen-activated protein kinase kinase kinase 5 (Homo sapiens) (UniProt Q99683); experiment: Inhibition of recombinant human ASK1 (649 to 946 residues) assessed as residual activity at 10 uM using myelin basic protein as substrate incubated for 40 mins in presence of [gamma-33P]ATP at Km concentration by radiometric assay relative to control
[6] = molecular target: Serine/threonine-protein kinase Chk1 (Homo sapiens) (UniProt O14757); experiment: Inhibition of human full length recombinant CHK1 assessed as residual activity at 10 uM using KKKVSRSGLYRSP as substrate incubated for 40 mins in presence of [gamma-33P]ATP at Km concentration by radiometric assay relative to control
[7] = molecular target: Ephrin type-B receptor 4 (Homo sapiens) (UniProt P54760); experiment: Inhibition of recombinant human EPHB4 (561 to end residues) assessed as residual activity at 10 uM using poly (Glu,Tyr) 4:1 as substrate incubated for 40 mins in presence of [gamma-33P]ATP at Km concentration by radiometric assay relative to control
[8] = molecular target: Inhibitor of nuclear factor kappa-B kinase subunit alpha (Homo sapiens) (UniProt O15111); experiment: Inhibition of human full length recombinant IKKalpha assessed as residual activity at 10 uM using peptide as substrate incubated for 40 mins in presence of [gamma-33P]ATP at Km concentration by radiometric assay relative to control
[9] = molecular target: Serine/threonine-protein kinase 10 (Homo sapiens) (UniProt O94804); experiment: Inhibition of human recombinant LOK (1 to 348 residues) assessed as residual activity at 10 uM using RLGRDKYKTLRQI as substrate incubated for 40 mins in presence of [gamma-33P]ATP at Km concentration by radiometric assay relative to control
[10] = molecular target: Tyrosine-protein kinase Lyn (Homo sapiens) (UniProt P07948); experiment: Inhibition of full length recombinant human LYN assessed as residual activity at 10 uM using poly (Glu,Tyr) 4:1 as substrate incubated for 40 mins in presence of [gamma-33P]ATP at Km concentration by radiometric assay relative to control
Homo sapiens [11] = species: Homo sapiens; experiment: Inhibition of recombinant human MAPKAPK2 A399G mutant (46 to end residues) assessed as residual activity at 10 uM using KKLNRTLSVA as substrate incubated for 40 mins in presence of [gamma-33P]ATP at Km concentration by radiometric assay relative to control
[12] = molecular target: Serine/threonine-protein kinase 4 (Homo sapiens) (UniProt Q13043); experiment: Inhibition of full length recombinant human MST1 assessed as residual activity at 10 uM using KKSRGDYMTMQIG as substrate incubated for 40 mins in presence of [gamma-33P]ATP at Km concentration by radiometric assay relative to control
[13] = molecular target: Serine/threonine-protein kinase mTOR (Homo sapiens) (UniProt P42345); experiment: Inhibition of full length recombinant human mTOR assessed as residual activity at 10 uM incubated for 40 mins in presence of [gamma-33P]ATP at Km concentration by radiometric assay relative to control
[14] = system: Ribosomal protein S6 kinase beta-1 (Homo sapiens), P23443 [T412E]; experiment: Inhibition of recombinant human p70S6K T412E mutant (1 to 421 residues) assessed as residual activity at 10 uM incubated for 40 mins in presence of [gamma-33P]ATP at Km concentration by radiometric assay relative to control
Homo sapiens [15] = species: Homo sapiens; experiment: Inhibition of recombinant human PAK2 L150F/P225T/A339 deletion/V383I mutant (3 to end residues) assessed as residual activity at 10 uM using KEAKEKRQEQIAKR as substrate incubated for 40 mins in presence of [gamma-33P]ATP at Km concentration by radiometric assay relative to control
[16] = molecular target: Protein kinase C theta type (Homo sapiens) (UniProt Q04759); experiment: Inhibition of recombinant full length human PKCtheta assessed as residual activity at 10 uM using histone H1 as substrate incubated for 40 mins in presence of [gamma-33P]ATP at Km concentration by radiometric assay relative to control
[17] = molecular target: cGMP-dependent protein kinase 1 (Homo sapiens) (UniProt Q13976); experiment: Inhibition of recombinant full length human PKG1alpha assessed as residual activity at 10 uM using RRRLSFAEPG as substrate incubated for 40 mins in presence of [gamma-33P]ATP at Km concentration by radiometric assay relative to control
[18] = molecular target: Ribosomal protein S6 kinase alpha-1 (Homo sapiens) (UniProt Q15418); experiment: Inhibition of recombinant full length human RSK1 assessed as residual activity at 10 uM using KKKNRTLSVA as substrate incubated for 40 mins in presence of [gamma-33P]ATP at Km concentration by radiometric assay relative to control
Homo sapiens [19] = species: Homo sapiens; experiment: Inhibition of recombinant full length human PI3K p110delta/p85alpha N253S mutant assessed as residual activity at 10 uM incubated for 40 mins in presence of [gamma-33P]ATP at Km concentration by radiometric assay relative to control
[20] = molecular target: PI3-kinase p110-alpha/p85-alpha (Homo sapiens) (UniProt P27986+P42336); experiment: Inhibition of recombinant full length human PI3K p110alpha/p85alpha assessed as residual activity at 10 uM incubated for 40 mins using phosphatidylinositol-4,5 bisphosphate as substrate in presence of [gamma-33P]ATP at Km concentration by radiometric assay relative to control; format: protein-complex assay
[21] = molecular target: CDK9/cyclin T1 (Homo sapiens) (UniProt O60563+P50750); experiment: Inhibition of recombinant full length human CDK9/CyclinT1 assessed as residual activity at 10 uM using KTFCGTPEYLAPE as substrate incubated for 40 mins in presence of [gamma-33P]ATP at Km concentration by radiometric assay relative to control; format: protein-complex assay

Ribosomal protein S6 kinase alpha-1 (Homo sapiens), sequence (Q15418 whole entry): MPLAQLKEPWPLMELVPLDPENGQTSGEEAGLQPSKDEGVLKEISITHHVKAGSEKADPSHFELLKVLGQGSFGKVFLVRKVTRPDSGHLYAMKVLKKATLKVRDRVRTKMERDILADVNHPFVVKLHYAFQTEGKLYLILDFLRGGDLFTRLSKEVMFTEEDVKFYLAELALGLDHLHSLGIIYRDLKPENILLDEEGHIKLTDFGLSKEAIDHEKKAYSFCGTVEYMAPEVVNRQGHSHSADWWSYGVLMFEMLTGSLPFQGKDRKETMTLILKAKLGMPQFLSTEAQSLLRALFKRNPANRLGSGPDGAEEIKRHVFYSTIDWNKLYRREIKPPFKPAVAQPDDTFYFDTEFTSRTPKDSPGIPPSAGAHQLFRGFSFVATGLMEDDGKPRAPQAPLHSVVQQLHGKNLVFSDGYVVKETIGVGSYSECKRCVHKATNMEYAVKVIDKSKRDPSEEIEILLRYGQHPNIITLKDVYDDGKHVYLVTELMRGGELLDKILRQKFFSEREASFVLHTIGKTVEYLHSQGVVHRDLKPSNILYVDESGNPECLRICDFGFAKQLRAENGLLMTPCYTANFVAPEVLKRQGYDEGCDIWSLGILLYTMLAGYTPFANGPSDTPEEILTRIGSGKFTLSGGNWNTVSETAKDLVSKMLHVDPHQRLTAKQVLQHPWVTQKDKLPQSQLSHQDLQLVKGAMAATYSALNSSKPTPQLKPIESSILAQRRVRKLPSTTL
Serine/threonine-protein kinase 10 (Homo sapiens), sequence (O94804 whole entry, looked up, the tested form may be a part): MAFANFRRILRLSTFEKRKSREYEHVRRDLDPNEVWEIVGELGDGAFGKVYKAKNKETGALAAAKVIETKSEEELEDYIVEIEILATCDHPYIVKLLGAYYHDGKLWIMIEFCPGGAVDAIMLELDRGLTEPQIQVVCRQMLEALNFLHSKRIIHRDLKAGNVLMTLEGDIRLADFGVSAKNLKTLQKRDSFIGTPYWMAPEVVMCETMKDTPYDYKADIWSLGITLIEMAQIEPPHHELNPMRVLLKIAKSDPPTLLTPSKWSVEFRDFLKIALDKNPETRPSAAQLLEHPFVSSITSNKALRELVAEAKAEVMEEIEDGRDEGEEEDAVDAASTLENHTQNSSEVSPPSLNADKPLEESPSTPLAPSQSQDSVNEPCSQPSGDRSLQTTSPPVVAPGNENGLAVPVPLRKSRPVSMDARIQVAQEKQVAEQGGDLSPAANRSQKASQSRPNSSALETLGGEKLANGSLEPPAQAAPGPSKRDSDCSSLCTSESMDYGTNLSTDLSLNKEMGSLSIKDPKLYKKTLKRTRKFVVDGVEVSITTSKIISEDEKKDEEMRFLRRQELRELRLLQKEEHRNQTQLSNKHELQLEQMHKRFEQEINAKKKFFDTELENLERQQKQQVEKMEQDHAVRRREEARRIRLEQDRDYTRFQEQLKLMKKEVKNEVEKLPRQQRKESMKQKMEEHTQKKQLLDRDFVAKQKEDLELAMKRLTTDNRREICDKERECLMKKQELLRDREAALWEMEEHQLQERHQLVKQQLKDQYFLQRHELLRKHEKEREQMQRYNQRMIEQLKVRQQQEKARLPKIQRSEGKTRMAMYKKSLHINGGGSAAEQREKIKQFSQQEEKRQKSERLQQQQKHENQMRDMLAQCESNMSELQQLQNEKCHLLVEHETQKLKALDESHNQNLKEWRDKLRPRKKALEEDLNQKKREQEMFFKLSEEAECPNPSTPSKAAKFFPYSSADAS
cGMP-dependent protein kinase 1 (Homo sapiens), sequence (Q13976 whole entry): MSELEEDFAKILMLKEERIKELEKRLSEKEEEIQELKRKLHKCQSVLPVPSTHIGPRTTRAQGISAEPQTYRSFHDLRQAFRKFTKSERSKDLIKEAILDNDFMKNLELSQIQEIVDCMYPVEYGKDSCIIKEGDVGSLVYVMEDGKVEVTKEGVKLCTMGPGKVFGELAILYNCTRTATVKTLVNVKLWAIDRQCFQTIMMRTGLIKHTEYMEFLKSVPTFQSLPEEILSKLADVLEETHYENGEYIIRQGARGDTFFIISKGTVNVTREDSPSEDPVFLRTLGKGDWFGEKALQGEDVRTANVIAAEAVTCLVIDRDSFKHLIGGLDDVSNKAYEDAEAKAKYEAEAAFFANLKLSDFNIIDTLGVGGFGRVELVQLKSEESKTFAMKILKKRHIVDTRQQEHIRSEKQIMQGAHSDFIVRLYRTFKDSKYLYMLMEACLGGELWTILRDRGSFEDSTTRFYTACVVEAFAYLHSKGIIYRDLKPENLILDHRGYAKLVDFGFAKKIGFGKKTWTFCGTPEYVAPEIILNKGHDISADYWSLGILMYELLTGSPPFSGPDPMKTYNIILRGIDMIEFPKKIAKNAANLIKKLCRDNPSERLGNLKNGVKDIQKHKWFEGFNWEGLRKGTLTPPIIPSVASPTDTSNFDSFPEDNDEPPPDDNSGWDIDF
Protein kinase C theta type (Homo sapiens), sequence (Q04759 whole entry, looked up): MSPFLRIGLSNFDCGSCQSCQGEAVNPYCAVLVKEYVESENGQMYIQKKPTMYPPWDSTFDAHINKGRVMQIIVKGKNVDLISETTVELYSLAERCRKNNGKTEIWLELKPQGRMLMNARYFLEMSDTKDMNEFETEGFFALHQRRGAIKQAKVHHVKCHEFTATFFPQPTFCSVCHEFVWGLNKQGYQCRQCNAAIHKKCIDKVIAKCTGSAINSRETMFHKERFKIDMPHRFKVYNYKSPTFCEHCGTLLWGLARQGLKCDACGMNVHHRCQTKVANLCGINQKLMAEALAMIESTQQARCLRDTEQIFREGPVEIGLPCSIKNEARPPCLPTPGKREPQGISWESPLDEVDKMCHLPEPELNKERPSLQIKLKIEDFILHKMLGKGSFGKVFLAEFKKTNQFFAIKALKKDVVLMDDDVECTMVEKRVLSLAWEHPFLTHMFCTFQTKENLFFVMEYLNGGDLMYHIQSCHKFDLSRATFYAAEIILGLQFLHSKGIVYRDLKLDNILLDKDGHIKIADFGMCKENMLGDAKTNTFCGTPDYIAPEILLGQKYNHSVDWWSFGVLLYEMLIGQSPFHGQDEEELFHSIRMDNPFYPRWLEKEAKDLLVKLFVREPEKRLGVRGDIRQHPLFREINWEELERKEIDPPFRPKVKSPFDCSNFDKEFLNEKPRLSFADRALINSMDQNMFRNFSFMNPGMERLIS
Mitogen-activated protein kinase kinase kinase 5 (Homo sapiens), sequence (Q99683 whole entry, the tested form may be a part): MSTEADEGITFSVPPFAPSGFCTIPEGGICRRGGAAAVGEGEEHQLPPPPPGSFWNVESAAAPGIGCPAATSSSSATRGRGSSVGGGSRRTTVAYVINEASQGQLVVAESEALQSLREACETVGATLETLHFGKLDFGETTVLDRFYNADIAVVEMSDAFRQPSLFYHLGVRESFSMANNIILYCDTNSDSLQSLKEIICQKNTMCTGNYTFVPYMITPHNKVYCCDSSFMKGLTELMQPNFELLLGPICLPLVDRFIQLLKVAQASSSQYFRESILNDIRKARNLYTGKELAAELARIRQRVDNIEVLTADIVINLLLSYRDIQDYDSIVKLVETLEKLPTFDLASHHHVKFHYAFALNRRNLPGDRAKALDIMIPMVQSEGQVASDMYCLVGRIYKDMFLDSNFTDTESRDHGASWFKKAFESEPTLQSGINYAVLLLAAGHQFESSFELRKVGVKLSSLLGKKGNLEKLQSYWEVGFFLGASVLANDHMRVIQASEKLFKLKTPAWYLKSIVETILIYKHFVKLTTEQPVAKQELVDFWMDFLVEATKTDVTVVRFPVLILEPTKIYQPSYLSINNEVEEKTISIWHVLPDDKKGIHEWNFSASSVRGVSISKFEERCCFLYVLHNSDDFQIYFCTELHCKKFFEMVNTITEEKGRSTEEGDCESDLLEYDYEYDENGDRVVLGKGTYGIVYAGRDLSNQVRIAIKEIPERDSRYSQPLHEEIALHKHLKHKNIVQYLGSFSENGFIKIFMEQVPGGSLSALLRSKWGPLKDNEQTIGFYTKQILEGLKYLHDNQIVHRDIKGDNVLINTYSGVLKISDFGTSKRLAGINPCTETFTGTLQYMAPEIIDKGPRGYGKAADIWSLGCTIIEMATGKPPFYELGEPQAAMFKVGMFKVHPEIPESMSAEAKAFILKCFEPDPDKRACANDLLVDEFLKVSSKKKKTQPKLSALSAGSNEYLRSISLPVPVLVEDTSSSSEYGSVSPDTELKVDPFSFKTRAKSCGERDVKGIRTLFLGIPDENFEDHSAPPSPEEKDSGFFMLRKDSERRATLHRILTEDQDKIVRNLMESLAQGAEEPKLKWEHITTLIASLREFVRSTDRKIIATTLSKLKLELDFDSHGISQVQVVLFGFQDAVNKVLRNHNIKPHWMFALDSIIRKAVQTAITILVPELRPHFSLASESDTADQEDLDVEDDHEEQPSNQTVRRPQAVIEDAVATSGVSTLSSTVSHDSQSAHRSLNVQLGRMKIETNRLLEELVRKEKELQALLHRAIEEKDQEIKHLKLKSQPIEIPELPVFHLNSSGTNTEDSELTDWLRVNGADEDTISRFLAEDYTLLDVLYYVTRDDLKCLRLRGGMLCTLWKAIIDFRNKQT
Serine/threonine-protein kinase 4 (Homo sapiens), sequence (Q13043 whole entry): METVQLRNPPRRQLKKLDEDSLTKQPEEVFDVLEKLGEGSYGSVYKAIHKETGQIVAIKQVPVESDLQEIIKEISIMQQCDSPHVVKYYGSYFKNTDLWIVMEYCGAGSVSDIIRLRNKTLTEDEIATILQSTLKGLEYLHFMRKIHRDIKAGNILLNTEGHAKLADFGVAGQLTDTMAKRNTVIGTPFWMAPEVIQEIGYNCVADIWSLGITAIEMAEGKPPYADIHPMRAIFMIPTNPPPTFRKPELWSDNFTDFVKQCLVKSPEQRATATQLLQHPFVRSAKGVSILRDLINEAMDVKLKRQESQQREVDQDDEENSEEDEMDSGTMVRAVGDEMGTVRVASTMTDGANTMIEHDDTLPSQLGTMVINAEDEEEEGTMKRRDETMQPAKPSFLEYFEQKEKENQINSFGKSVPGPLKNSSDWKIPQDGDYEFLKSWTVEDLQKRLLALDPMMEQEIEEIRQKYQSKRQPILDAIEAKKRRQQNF

Structure (SMILES): COc1ccc2c(CCNc3nc(NCc4ccc(=O)[nH]c4)c4nc[nH]c4n3)c[nH]c2c1
- Ki [1]: 9.62 µM
- ΔTm [2]: 6.6 °C
- Activity [3]: 88%
- Activity [4]: 97%
- Activity [5]: 72%
- Activity [6]: 91%
- Activity [7]: 69%
- Activity [8]: 109%
- Activity [9]: 97%
- Activity [10]: 86%
- Activity (Homo sapiens [11]): 102%
- Activity [12]: 82%
- Activity [13]: 85%
- Activity [14]: 94%
- Activity (Homo sapiens [15]): 98%
- Activity [16]: 87%
- Activity [17]: 97%
- Activity [18]: 45%
- Activity (Homo sapiens [19]): 95%
- Activity [20]: 99%
- Activity [21]: 79%
